Activity calls are given as the source filed them. The calls are words filed in the database; no cut-off is given here.
How the values were obtained:
A549 [1] = experiment: Disruption of mitochondrial membrane potential in human A549 cells after 48 hrs by Rhodamine-123 staining based spectrofluorometry; type: functional, cell-based
Procedure, shortened: (§1)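 Cells were seeded at 5×10^5 cells/mL overnight and treated with 0.5, 1 and 2 µM compound; the methods say 24 h and the results text says 48 h. Trypsinised cells were washed and stained with rhodamine-123 (2 µM in PBS) for 30 min at room temperature in the dark, washed and read by spectrofluorometer. Data are mean ± SD of three independent experiments.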

A549 [2] = experiment: Cell cycle arrest in human A549 cells assessed as accumulation at G2/M phase at 0.5 uM after 24 to 48 hrs by propidium iodide staining based flow cytometry (reference value: 22.3 to 31%); type: functional
Procedure, shortened: (§2)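 Cells were seeded at 1×10^6 per well and treated 24 h later with 0.5, 1 or 2 µM compound; DMSO-treated cells served as control. Methods give harvest at 48 h (floating plus trypsinised cells); the figure legend says 24 h. Cells were fixed in 70% ethanol for 30 min at 4 °C and stained with PI, Triton X-100 and RNase A for 15 min in the dark. 10000 events were counted by flow cytometry.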

A549 [3] = experiment: Cell cycle arrest in human A549 cells assessed as accumulation at S phase at 1 uM after 24 to 48 hrs by propidium iodide staining based flow cytometry (reference value: 18.3%); type: functional; procedure, shortened: as §2
A549 [4] = experiment: Cell cycle arrest in human A549 cells assessed as accumulation at G0/G1 phase at 0.5 uM after 24 to 48 hrs by propidium iodide staining based flow cytometry (reference value: 49.1%); type: functional; procedure, shortened: as §2
A549 [5] = experiment: Induction of reactive oxygen species generation in human A549 cells at 0.5 to 2 uM after 48 hrs by carboxy-DCFDA staining based spectrofluorometry relative to control; type: functional
A549 [6] = experiment: Cytotoxicity against human A549 cells assessed as growth inhibition after 72 hrs by MTT assay; type: functional, cell-based; details: A549, 72 h
Procedure, shortened: (§3)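 Cells in RPMI 1640 (PC-3, A549, MDA-MB-231) or DMEM (U87MG, MCF-7) with 10% FBS, passages 4-10, were seeded at 3000-5000 per well and left 24 h. Compounds in DMSO/medium were added for 72 h; DMSO served as control. MTT (5 mg/mL) was added for 4 h and formazan dissolved in DMSO. Absorbance was read at 570 nm minus 630 nm. % inhibition was taken versus DMSO, with IC50 by probit; mean ± SD of three experiments in triplicate.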

MDA-MB-231 [7] = experiment: Induction of apoptosis in human MDA-MB-231 cells assessed as late apoptotic cells at 0.5 uM after 24 hrs by Annexin V-FITC/PI dual staining based flow cytometry (reference value: 6.2%); type: functional
MDA-MB-231 [8] = experiment: Cell cycle arrest in human MDA-MB-231 cells assessed as accumulation at S phase at 1 uM after 24 to 48 hrs by propidium iodide staining based flow cytometry (reference value: 4.6%); type: functional; procedure, shortened: as §2
MDA-MB-231 [9] = experiment: Induction of apoptosis in human MDA-MB-231 cells assessed as late apoptotic cells at 1 uM after 24 hrs by Annexin V-FITC/PI dual staining based flow cytometry (reference value: 6.2%); type: functional
A549 [10] = experiment: Induction of apoptosis in human A549 cells after 24 hrs by Annexin V-FITC/PI dual staining based flow cytometry; type: functional, cell-based
A549 [11] = experiment: Cell cycle arrest in human A549 cells assessed as accumulation at G2/M phase at 1 uM after 24 to 48 hrs by propidium iodide staining based flow cytometry (reference value: 22.3 to 31%); type: functional; procedure, shortened: as §2
MDA-MB-231 [12] = experiment: Disruption of mitochondrial membrane potential in human MDA-MB-231 cells after 48 hrs by Rhodamine-123 staining based spectrofluorometry; type: functional, cell-based; procedure, shortened: as §1
A549 [13] = experiment: Induction of apoptosis in human A549 cells assessed as viable cells at 2 uM after 24 hrs by Annexin V-FITC/PI dual staining based flow cytometry (reference value: 85%); type: functional; details: A549, 24 h, read-out: Activity
A549 [14] = experiment: Induction of apoptosis in human A549 cells assessed as early apoptotic cells at 0.5 uM after 24 hrs by Annexin V-FITC/PI dual staining based flow cytometry (reference value: 5.3%); type: functional
MDA-MB-231 [15] = experiment: Induction of apoptosis in human MDA-MB-231 cells assessed as early apoptotic cells at 1 uM after 24 hrs by Annexin V-FITC/PI dual staining based flow cytometry (reference value: 0.3%); type: functional
MDA-MB-231 [16] = experiment: Cytotoxicity against human MDA-MB-231 cells assessed as growth inhibition after 72 hrs by MTT assay; type: functional, cell-based; details: MDA-MB-231, 72 h; procedure, shortened: as §3
A549 [17] = experiment: Induction of apoptosis in human A549 cells assessed as late apoptotic cells at 0.5 uM after 24 hrs by Annexin V-FITC/PI dual staining based flow cytometry (reference value: 4.5%); type: functional
MDA-MB-231 (human) = experiment: Induction of apoptosis in human MDA-MB-231 cells assessed as early apoptotic cells at 2 uM after 24 hrs by Annexin V-FITC/PI dual staining based flow cytometry (reference value: 5.3%)
A549 [18] = experiment: Induction of apoptosis in human A549 cells assessed as necrotic cells at 1 uM after 24 hrs by Annexin V-FITC/PI dual staining based flow cytometry (reference value: 5.2%); type: functional
MCF7 = experiment: Cytotoxicity against human MCF7 cells assessed as growth inhibition after 72 hrs by MTT assay; type: functional, cell-based; details: MCF7, 72 h; procedure, shortened: as §3
MDA-MB-231 [19] = experiment: Cell cycle arrest in human MDA-MB-231 cells assessed as accumulation at S phase at 2 uM after 24 to 48 hrs by propidium iodide staining based flow cytometry (reference value: 4.6%); type: functional; procedure, shortened: as §2
MDA-MB-231 [20] = experiment: Cell cycle arrest in human MDA-MB-231 cells assessed as accumulation at G2/M phase at 2 uM after 24 to 48 hrs by propidium iodide staining based flow cytometry (reference value: 20.2%); type: functional; procedure, shortened: as §2
MDA-MB-231 [21] = experiment: Induction of apoptosis in human MDA-MB-231 cells assessed as condensation of nuclei at 0.5 to 2 uM after 48 hrs by Hoechst […] staining based fluorescence microscopy; type: functional, cell-based
Procedure, shortened: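 Cells at 25×10^4 per well were allowed to adhere 24 h, then treated with 0.5, 1 and 2 µM compound for 48 h at 37 °C. After a PBS wash they were stained with Hoechst […] (5 µg/mL) for 30 min at room temperature and washed twice. Nuclear morphology was viewed by fluorescence microscopy (ex 350/em 460 nm).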

A549 [22] = experiment: Disruption of mitochondrial membrane potential in human A549 cells at 0.5 to 2 uM after 48 hrs by Rhodamine-123 staining based spectrofluorometry; type: functional; procedure, shortened: as §1
A549 [23] = experiment: Induction of apoptosis in human A549 cells assessed as viable cells at 1 uM after 24 hrs by Annexin V-FITC/PI dual staining based flow cytometry (reference value: 85%); type: functional; details: A549, 24 h, read-out: Activity
MDA-MB-231 [24] = experiment: Cell cycle arrest in human MDA-MB-231 cells assessed as accumulation at G2/M phase after 24 to 48 hrs by propidium iodide staining based flow cytometry; type: functional; procedure, shortened: as §2
MDA-MB-231 [25] = experiment: Induction of apoptosis in human MDA-MB-231 cells assessed as necrotic cells at 1 uM after 24 hrs by Annexin V-FITC/PI dual staining based flow cytometry (reference value: 1.9%); type: functional
A549 [26] = experiment: Cell cycle arrest in human A549 cells assessed as accumulation at G2/M phase after 24 to 48 hrs by propidium iodide staining based flow cytometry; type: functional; procedure, shortened: as §2

With `O=C1c2ccccc2Nc2ccccc2N1Cc1cn(Cc2ccccc2)nn1` the Activity (A549 [1]) was “Dose-dependent effect”, the Activity (A549 [2]) was 36.6% and the Activity (A549 [3]) was 15.3%. The Activity (A549 [4]) was 42.8%, the “fold change (FC)” value (A549 [5]) was 1.8 and the IC50 (A549 [6]) was 0.71 µM. The Activity (MDA-MB-231 [7]) was 10.1%, the Activity (MDA-MB-231 [8]) was 6.7% and the Activity (MDA-MB-231 [9]) was 11.5%. The Activity (A549 [10]) was “Dose-dependent effect”, the Activity (A549 [11]) was 43.6% and the Activity (MDA-MB-231 [12]) was “Dose-dependent effect”. The viability at 2 µM (A549 [13]) was 63.8%, the Activity (A549 [14]) was 9.4% and the Activity (MDA-MB-231 [15]) was 14.2%. The IC50 (MDA-MB-231 [16]) was 0.73 µM, the Activity (A549 [17]) was 12.7% and the Activity (MDA-MB-231 (human)) was 15.4%. For the same compound, the Activity (A549 [18]) was 1.9%, the IC50 (MCF7) was 7.29 µM and the Activity (MDA-MB-231 [19]) was 5.5%. The Activity (MDA-MB-231 [20]) was 63.4%, the Activity (MDA-MB-231 [21]) was “Active” and the Activity (A549 [22]) was 15%. The viability at 1 µM (A549 [23]) was 72%, the Activity (MDA-MB-231 [24]) was “Dose-dependent effect” and the Activity (MDA-MB-231 [25]) was 1.4%. For the same compound, the Activity (A549 [26]) was “Dose-dependent effect”.

Reference: ChEMBL document CHEMBL3763097, “Synthesis and biological evaluation of 5,10-dihydro-11H-dibenzo[b,e][1,4]diazepin-11-one structural derivatives as anti-cancer and apoptosis inducing agents” (Eur J Med Chem, 2016)
